≈ marks a conversion by molar mass, not a printed value.

Test [1] concerns 5637. Description: Antitumor activity was evaluated against human bladder carcinoma cell line 5637. It is filed as functional, cell-based. In outline: (§1)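 Solid-tumour and KB lines: exponentially growing cells seeded at 5×10⁴ cells/mL, allowed to adhere 16 h, then serial drug dilutions added. Viability by MTT after 4 days. Growth expressed as % of untreated controls, 50% inhibitory concentration by linear regression. Untreated cells undergo at least three rounds of multiplication.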

For test [2], the system named is Mycobacterium tuberculosis. Description: Antibacterial activity was evaluated against Mycobacterium tuberculosis (clinical isolate 1104). Type of test: functional. Put shortly: (§2)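 Broth microdilution in Middlebrook 7H9 with 0.5% glycerol and 10% OADC, containing serial concentrations of compound (diluted in medium from a DMSO solution). Plates were incubated 9 days at 37 °C, and viable bacteria were read by MTT. MIC is the mean of at least three separate experiments.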

Test [3] has as its system Trichophyton benhamiae. Briefly: Antimycotic activity against Trichophyton mentagrophytes was evaluated. MIC was defined as compound concentration at which no macroscopic signs of fungal growth were detected. Type of test: functional, Arthroderma benhamiae. In outline: (§3)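 Yeast inocula from 30 h Sabouraud dextrose broth cultures at 37 °C, diluted to 5×10³ cells/mL. Dermatophyte inocula from 5-day cultures, homogenized and diluted to 0.05 OD₅₉₀/mL. Inocula added to medium with serial dilutions, incubated at 37 °C, read visually at 2 days (yeast) or 3 days (dermatophytes). Mean of at least three experiments.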

For test [4], the system named is Candida tropicalis. Description: Antimycotic activity against Candida paratropicalis was evaluated. MIC was defined as compound concentration at which no macroscopic signs of fungal growth were detected. Type of test: functional. Put shortly: as §3
The subject of test [5] is CCRF-CEM. Description: Antitumor activity was evaluated against leukemia cell line CCRF-CEM(human acute T lymphoblastic leukemia). It is filed as functional, cell-based. Put shortly:
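Exponentially growing leukemia/lymphoma cells resuspended at 1×10⁵ cells/mL in RPMI with serial drug dilutions. Viability by MTT after 4 days at 37 °C. Mean of at least three experiments.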

Test [6] deals with Candida albicans. Briefly: Antimycotic activity against Candida albicans was evaluated as minimum inhibitory concentration of compound at which no macroscopic signs of fungal growth were detected. It is filed as functional. In outline:
as §3

Test [7] relates to CCRF-SB. Description: Antitumor activity was evaluated against leukemia cell line CCRF-SB(human acute B lymphoblastic leukemia). Type of test: functional, cell-based. In outline: (§4)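 Exponentially growing leukemia/lymphoma cells resuspended at 1×10⁵ cells/mL in RPMI with serial drug dilutions. Viability by MTT after 4 days at 37 °C. Concentration giving 50% growth inhibition versus untreated controls found by linear regression. Mean of at least three experiments.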

Test [8] concerns MOLT-4. Briefly: Antitumor activity was evaluated against leukemia cell line MOLT-4(human acute T lymphoblastic leukemia). It is filed as functional, cell-based. In outline: as §4
Test [9] relates to WIL2-NS. Briefly: Antitumor activity was evaluated against lymphoma cell line Wil2-NS (human splenic B lymphoblastoid cells). It is filed as functional, cell-based. Put shortly: as §4
Test [10] deals with Mycobacterium tuberculosis. Description: Antibacterial activity was evaluated against Mycobacterium tuberculosis (ATCC). It is filed as functional. Put shortly:
as §2

Test [11] concerns Cryptococcus neoformans. Briefly: Antimycotic activity against Cryptococcus neoformans was evaluated. MIC was defined as compound concentration at which no macroscopic signs of fungal growth were detected. It is filed as functional. Put shortly: as §3
In test [12] the test system is MT4. Description: Antitumor activity was evaluated against leukemia cell line MT-4(human CD4+ T cells expressing the TAT gene of HTLV-1). It is filed as functional, cell-based. In outline: as §4
Test [13] has as its system L1210. Description: Antitumor activity was evaluated against leukemia cell line L1210 (mouse leukemia). Type of test: functional, cell-based. In outline: as §4
For test [14], the system named is Streptococcus. Briefly: Antibacterial activity was evaluated against streptococcus. Type of test: functional. In outline: (§5)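 Recent clinical isolates grown in nutrient broth, pH 7.2, inoculum 10³ bacterial cells/tube, with serial compound dilutions. […] Mean of at least three separate experiments.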
The subject of test [15] is ACHN. Description: Antitumor activity was evaluated against human renal adenocarcinoma cell line ACHN. Type of test: functional, cell-based. Put shortly:
as §1

The subject of test [16] is Staphylococcus. Description: Antibacterial activity was evaluated against staphylococcus. It is filed as functional. In outline:
as §5

The subject of test [17] is Mycolicibacterium fortuitum. Briefly: Antibacterial activity was evaluated against Mycobacterium fortuitum. It is filed as functional. Put shortly:
(§6)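 Mycobacterial suspension (turbidity of 1 McFarland standard, 10⁸ CFU/mL) added to Middlebrook 7H9 with 0.5% glycerol, 10% OADC and serial compound dilutions. Incubated at 37 °C, 1 day for M. smegmatis and M. fortuitum, 9 days for MAC. Viable mycobacteria counted by MTT. MIC given as mean of at least three separate experiments.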

Test [18] concerns Mycolicibacterium smegmatis. Description: Antibacterial activity was evaluated against Mycobacterium smegmatis. It is filed as functional. In outline:
as §6

The subject of test [19] is HeLa. Description: Antitumor activity was evaluated against human cervix carcinoma cell line HeLa. It is filed as functional, cell-based. Put shortly: as §1
For test [20], the system named is CHO-K1. Briefly: Antitumor activity was evaluated against Chinese hamster ovary carcinoma cell line CHO-K1. Type of test: functional, cell-based. Particulars: Cricetulus griseus. In outline:
as §1

In test [21] the test system is Mycobacterium. Description: Antibacterial activity was evaluated against MAC (Mycobacterium Avium Complex ). It is filed as functional. In outline:
as §6

Test [22] deals with Candida parapsilosis. Briefly: Antimycotic activity against Candida parapsilosis was evaluated as compound concentration at which no macroscopic signs of fungal growth were detected. It is filed as functional. Conditions: Lodderomyces parapsilosis. In outline:
as §3

In test [23] the test system is Shigella. Description: Antibacterial activity was evaluated against shigella. Type of test: functional. In outline: as §5
Test [24] relates to HT-29. Briefly: Antitumor activity was evaluated against human colon adenocarcinoma cell line HT-29. It is filed as functional, cell-based. In outline:
as §1

Test [25] deals with Salmonella. Description: Antibacterial activity was evaluated against salmonella. It is filed as functional. In outline:
as §5

The test system of test [26] is Aspergillus fumigatus. Description: Antimycotic activity against Aspergillus fumigatus was evaluated as compound minimum inhibitory concentration at which no macroscopic signs of fungal growth were detected. Type of test: functional.
In test [27] the test system is IMR-32. Briefly: Antitumor activity was evaluated against human neuroblastoma cell line IMR-32. It is filed as functional, cell-based. Put shortly: as §1
Test [28] relates to Lymphoblastoid cell. Briefly: Cytotoxicity was evaluated against lymphoblastoid cell line. Particulars: Homo sapiens. Type of test: functional.
The species named for test [29] is Homo sapiens. Briefly: In vitro Antiproliferative activity against peripheral blood lymphocytes (PBL) by treating PBL with compound for 3 days, then stimulating with PHA and then resuspending in compound free medium. Type of test: functional. Conditions: 72 h. In outline: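 Resting donor PBL held at 1×10⁶ cells/mL and treated with compound for up to 3 days, then washed. Stimulated with PHA for 24 h, diluted to 1×10⁵ cells/mL in drug-free medium with PHA and IL-2. Viability read after 6 days at 37 °C. Mean ±SD of three experiments.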

The species entered for test [30] is Homo sapiens. Description: In vitro Antiproliferative activity against peripheral blood lymphocytes (PBL) after stimulating PBL with PHA and then resuspending in IL-2-containing medium in the presence of compound. It is filed as functional. Put shortly:
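PBL from HIV-negative donors, isolated on Ficoll-Hypaque and rested overnight. Stimulated with PHA 2.5 μg/mL for 24 h, diluted to 1×10⁵ cells/mL in medium with PHA, IL-2 50 U/mL and compound. Viable cells counted after 6 days. Mean ±SD of three experiments.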

For test [31], the system named is KB. Briefly: Antiproliferative activity against drug-resistant tumor cell line KBwt. Particulars: Homo sapiens. Type of test: functional, cell-based. Put shortly:
as §1

The subject of test [32] is KB. Description: Antiproliferative activity against drug-resistant tumor cell line KBMDR. It is filed as functional, cell-based. Particulars: Homo sapiens. In outline:
as §1

Test [33] has as its system KB. Description: Antiproliferative activity against drug-resistant tumor cell line KBCamp. Type of test: functional, cell-based. Particulars: Homo sapiens. In outline: as §1
For test [34], the system named is KB. Briefly: Antiproliferative activity against drug-resistant tumor cell line KBV20C. Type of test: functional, cell-based. Particulars: Homo sapiens. Put shortly:
as §1

Test [35] has as its system KB. Description: Antiproliferative activity against drug-resistant tumor cell line KB7D. Type of test: functional, cell-based. Conditions: Homo sapiens. Put shortly:
as §1

With `O=Nc1c2ccccc2n2nnc3ccc(Cl)cc3c12`, the IC50 turned out to be 2.1 µM in test [1]; 5 µM in [5]; 7 µM in [7]; 2 µM in test [8]; 2.7 µM in [9]; 1.7 µM in test [12]. For the same molecule, the IC50 in test [13] is 7.4 µM; in [15] it was 11 µM; in [19] it was 5.4 µM; in test [20] it was 31 µM; in [24] it was 24 µM; in test [27], 2.3 µM. Besides, the MIC in test [2] was 1.6 µM (≈ 0.452 µg/mL); in [3] it was 9.4 µM (≈ 2.66 µg/mL); in test [4], 150 µM (≈ 42.4 µg/mL); in [6] it was 150 µM (≈ 42.4 µg/mL); in test [10] it was 1.8 µM (≈ 0.509 µg/mL); in [11], 0.8 µM (≈ 0.226 µg/mL). The MIC in test [14] is 0.1 µM (≈ 0.0283 µg/mL); in test [16] it was 0.05 µM (≈ 0.0141 µg/mL); in test [17] it was greater than 5 µM; in [18] it was 4.2 µM (≈ 1.19 µg/mL); in test [21] it was 2.5 µM (≈ 0.707 µg/mL); in test [22], 19 µM (≈ 5.37 µg/mL). Moreover, the values for the MIC in test [23], in test [25] and in test [26] were greater than 200 µM, greater than 200 µM and 9.4 µM (≈ 2.66 µg/mL), respectively.
For the molecule `COc1cccc2c1C(=O)c1c(O)c3c(c(O)c1C2=O)C[C@@](O)(C(=O)CO)C[C@@H]3O[C@H]1C[C@H](N)[C@H](O)[C@H](C)O1` [DOXORUBICIN], the IC50 in test [1] was found to be 0.02 µM; in test [7] it was 0.01 µM; in test [8] it was 0.03 µM; in test [9], 0.02 µM; in test [12] it was 0.02 µM; in [13], 0.23 µM. The IC50 was found to be 0.4 µM in [15], 0.4 µM in test [20], 0.05 µM in test [24] and 0.01 µM in [27]. Besides, the values for the CC50 in [28], in test [29] and in test [30] were 0.06 µM, 0.09 µM and 0.04 µM, respectively. The MIC in [3], in [4], in test [6], in test [11], in test [22] and in test [26] was greater than 2.5 µM each time.
With `COc1ccc2c(c1)c(N=O)c1c3ccccc3nnn21`, the IC50 came out at 6 µM in test [1]; 7.2 µM in test [5]; 5 µM in test [7]; 1.3 µM in test [8]; 3.7 µM in [9]; 1.1 µM in [12]. Besides, the IC50 in test [13] was 13 µM; in [15] it was 14 µM; in test [19], 11 µM; in test [20], greater than 50 µM; in test [24], greater than 50 µM; in [27], 2.3 µM. Moreover, the MIC in [2] was 4.5 µM (≈ 1.25 µg/mL); in test [3], greater than 200 µM; in [4], greater than 200 µM; in test [6], greater than 200 µM; in [10], 5.3 µM (≈ 1.47 µg/mL); in test [11], greater than 200 µM. For the same molecule, the MIC was 0.1 µM (≈ 0.0278 µg/mL) in test [14]; 0.2 µM (≈ 0.0557 µg/mL) in [16]; greater than 5 µM in test [17]; greater than 5 µM in test [18]; 2.5 µM (≈ 0.696 µg/mL) in [21]; greater than 200 µM in test [22]. Further, the MIC in test [23], in test [25] and in [26] was greater than 200 µM throughout.
As to `CC[C@]1(O)C[C@H]2CN(CCc3c([nH]c4ccccc34)[C@@](C(=O)OC)(c3cc4c(cc3OC)N(C=O)[C@H]3[C@@](O)(C(=O)OC)[C@H](OC(C)=O)[C@]5(CC)C=CCN6CC[C@]43[C@@H]65)C2)C1` [VINCRISTINE], the 50% inhibitory concentration (IC50) in test [31] was determined as 0.001 µM; in test [32], 0.35 µM; in test [33], 0.005 µM; in test [34], 0.05 µM; in test [35] it was 0.035 µM.
In the case of `COc1cc([C@@H]2c3cc4c(cc3[C@@H](O[C@@H]3O[C@@H]5CO[C@@H](C)O[C@H]5[C@H](O)[C@H]3O)[C@H]3COC(=O)[C@H]23)OCO4)cc(OC)c1O` [ETOPOSIDE], the IC50 in test [31] is 1.45 µM; in [32] it was 26.2 µM; in test [33], 1.3 µM; in [34] it was greater than 50 µM; in test [35] it was greater than 50 µM.

These data come from ChEMBL document CHEMBL1132294, “Derivatives of the new ring system indolo[1,2-c]benzo[1,2,3]triazine with potent antitumor and antimicrobial activity” (J Med Chem, 1999).
